Source: PMC4007056 (Molecular cancer therapeutics, 2014)

Legend:
[1] = test system: i.c. HIFko tumor derived cell suspension; test: ex vivo binding of individual phage to tumor-derived cell suspension; type: cell-based, mouse; conditions: cell suspension from tumor containing brain relative to normal brain
[2] = test system: intracranial HIFko tumors; test: in vivo homing of intravenously injected phage; design: species or system mouse; conditions: intravenous injection; compared to control phage; mean of three experiments
Method in brief: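 T7Select415-1 phage displaying the peptide were injected into the tail vein of mice bearing intracranial HIFko tumors and circulated 15 min. Tissues were excised and phage recovered and amplified in E. coli BLT5615. Non-recombinant control phage was injected into a separate mouse, and homing was expressed relative to it. Mean of three experiments, ±SEM.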

[3] = test system: intracranial U87MG human glioma; test: in vivo homing of fluorescein-conjugated peptide, i.c. U87MG glioma; design: species or system mouse; conditions: fluorescein-conjugated peptide i.v., 60 min
Method in brief: (§1)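 Athymic female Balb/c nu-nu mice (4–6 wk) with intracranial tumors, used 10–21 days after inoculation. Fluorescein-labelled peptide (100 µM, 100 µl/animal) was injected into the tail vein and circulated 60 min. Mice were perfused through the […] and tumors excised. Frozen sections (5–10 µm) were stained with rabbit anti-FITC, anti-PECAM-1 for vessels and DAPI, then examined by fluorescence microscopy.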

[4] = test system: rat BT4C glioma xenografts; test: in vivo homing of fluorescein-conjugated peptide, BT4C glioma; design: species or system mouse; conditions: fluorescein-conjugated peptide i.v., 60 min
Method in brief: as §1

[5] = test system: orthotopic MDA-MB-231 human breast cancer xenografts; test: in vivo homing of fluorescein-conjugated peptide, MDA-MB-231 xenografts; design: species or system mouse; conditions: fluorescein-conjugated peptide i.v., 60 min
Method in brief: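 Athymic female Balb/c nu-nu mice (4–6 wk) bearing xenografts received fluorescein-labelled peptide intravenously, circulated one hour. Frozen sections (5–10 µm) were stained with rabbit anti-FITC and anti-PECAM-1 antibodies, Alexa-conjugated secondaries and DAPI, then examined under a fluorescence microscope.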

[6] = test system: subcutaneous tumors established from the HIFko cells; test: in vivo homing of fluorescein-conjugated peptide, subcutaneous HIFko tumors; design: species or system mouse; conditions: fluorescein-conjugated peptide i.v., 60 min
Method in brief: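 Athymic female Balb/c nu-nu mice (4–6 wk) were grafted subcutaneously on the abdominal side with 5×10^6 HIFko cells. Fluorescein-labelled peptide was given intravenously and circulated one hour. Frozen tissue sections (5–10 µm) were stained with rabbit anti-FITC antibody, Alexa-conjugated secondary antibody and DAPI, then viewed by fluorescence microscopy.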

[7] = test system: tumors derived from VEGF-expressing HIFko cells; test: in vivo homing of fluorescein-conjugated peptide, VEGF-expressing HIFko tumors; design: species or system mouse; conditions: fluorescein-conjugated peptide i.v., 60 min; i.c. tumors
Method in brief: as §1

[8] = test system: i.c. tumors derived from MDGI expressing U87MG cells; type: in vivo, mouse; conditions: MDGI expressing versus control U87MG tumors; fluorescein-conjugated peptide i.v.
[9] = test system: intracranial HIFko tumors; test: treatment of intracranial HIFko tumor-bearing mice with targeted Cbl; type: in vivo, mouse
Method in brief: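 Athymic female Balb/c nu-nu mice (4–6 wks) bearing intracranial HIFko tumours were randomised to groups of 4 from day 5 post-implantation. They received i.v. PBS, peptide–drug conjugate (5 mg/kg), or free drug at the same molar amount, every second day. Body weight was monitored, and mice were sacrificed once weight loss exceeded 10%.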

CGLSGLGVA [phage 36]
brain tumor to normal brain ratio of ex vivo phage binding [1]: over 80
accumulation in other organs (liver, kidney, lung, normal brain) [2]: negligible accumulation

CSESGLGVA [phage 34]
brain tumor to normal brain ratio of ex vivo phage binding [1]: about 13

H-ACGLSGLGVA-NH2 [CooP]
homing to intracranial U87MG human glioma [3]: homed
homing to rat BT4C glioma xenografts [4]: homed
homing to MDA-MB-231 human breast cancer xenografts [5]: No CooP peptide was detected
homing to subcutaneous HIFko tumors [6]: did not home
homing to tumors derived from VEGF-expressing HIFko cells [7]: did not home
effect of MDGI-expression on peptide homing to i.c. U87MG tumors [8]: substantially increased

NH2-CGLSGLGVAGGMVRRFLVTLRIRRACGPPRVRVK(^εCbl)-CONH2 [CooP-CPP-Cbl]
signs of tumor burden ([9]; 5 mg/kg i.v. every second day from d5): did not show any signs of tumor burden
body weight course ([9]; 5 mg/kg i.v. every second day from d5, 4 mice/group): gained weight
life span of the animals ([9]; 5 mg/kg i.v. every second day from d5, versus saline and free Cbl): prolonged the life span
size of the primary tumor versus control groups ([9]; 5 mg/kg i.v. every second day, four sections/animal): no difference
